Laboratory results published in ChEMBL document CHEMBL3792374, “Discovery of a ring-opened derivative of 3-n-butylphthalide bearing NO/H2S-donating moieties as a potential anti-ischemic stroke agent” (Eur J Med Chem, 2016).
Active and inactive are the calls of the source. The calls are words filed in the database; no cut-off is given here.

How the values were obtained:
Rattus norvegicus [1] = experiment: Antioxidant activity in Sprague-Dawley rat brain tissue model of transient middle cerebral artery occlusion stroke model assessed as increase in superoxide dismutase levels per mg of protein at 80 mg/kg […] measured 24 hrs after reperfusion by nitroblue tetrazolium assay relative to control; assay type: functional
Rattus norvegicus [2] = experiment: Antioxidant activity in Sprague-Dawley rat brain tissue model of transient middle cerebral artery occlusion stroke model assessed as increase in superoxide dismutase levels per mg of protein at 380 mg/kg […] measured 24 hrs after reperfusion by nitroblue tetrazolium assay relative to control; assay type: functional
Rattus norvegicus [3] = experiment: Antioxidant activity in Sprague-Dawley rat brain tissue model of transient middle cerebral artery occlusion stroke model assessed as increase in glutathione peroxidase levels per mg of protein at 80 mg/kg […] measured 24 hrs after reperfusion by DTNB assay relative to control; assay type: functional
[4] = Induction of nitric oxide release in potassium phosphate buffer at pH 7.4 at 0.1 mM after 30 mins by Griess assay; assay type: physicochemical; details: pH 7.4, 0.5 h, 100 µM
How it was run: (§1)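 Compound (0.1 mM) in PBS pH 7.4 containing 2% DMSO and 5.0 mM L-cysteine was held at 37 °C for 15–300 min. Samples were taken every 15 min up to 120 min, then every 30 min. Each sample was reacted with Griess reagent for 10 min at 37 °C and absorbance read at 540 nm. Nitrite was quantified from a nitrite standard curve. Means reported; intra-group variation <10%.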

[5] = Induction of nitric oxide release in potassium phosphate buffer at pH 7.4 at 0.1 mM after 45 mins by Griess assay; assay type: physicochemical; details: pH 7.4, 0.75 h, 100 µM; how it was run: as §1
[6] = Induction of nitric oxide release in potassium phosphate buffer at pH 7.4 at 0.1 mM after 90 mins by Griess assay; assay type: physicochemical; details: pH 7.4, 1.5 h, 100 µM; how it was run: as §1
[7] = Induction of nitric oxide release in potassium phosphate buffer at pH 7.4 at 0.1 mM after 105 mins by Griess assay; assay type: physicochemical; details: pH 7.4, 1.75 h, 100 µM; how it was run: as §1
[8] = Induction of nitric oxide release in potassium phosphate buffer at pH 7.4 at 0.1 mM after 120 mins by Griess assay; assay type: physicochemical; details: pH 7.4, 2 h, 100 µM; how it was run: as §1
[9] = Induction of nitric oxide release in potassium phosphate buffer at pH 7.4 at 0.1 mM after 240 mins by Griess assay; assay type: physicochemical; details: pH 7.4, 4 h, 100 µM; how it was run: as §1
[10] = Induction of nitric oxide release in potassium phosphate buffer at pH 7.4 at 0.1 mM after 300 mins by Griess assay; assay type: physicochemical; details: pH 7.4, 5 h, 100 µM; how it was run: as §1
Liver [11] = experiment: Induction of hydrogen sulfide release in rat liver homogenate at 100 uM after 60 mins by microplate reader method (reference value: 1.03 to 1.21%); assay type: functional, tissue-based
How it was run: (§2)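 Compound was incubated at 37 °C for 0–90 min with fresh rat liver homogenate. The reaction was stopped with 1% zinc acetate and 10% trichloroacetic acid. N,N-dimethyl-p-phenylenediamine sulfate in 7.2 M HCl and FeCl3 in 1.2 M HCl were added, and absorbance was read at 670 nm after 10 min. Values were calculated against an NaHS standard curve as cumulative % conversion to H2S, n = 6.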

Liver [12] = experiment: Induction of hydrogen sulfide release in rat liver homogenate at 100 uM after 90 mins by microplate reader method (reference value: 1.03 to 1.21%); assay type: functional, tissue-based; how it was run: as §2
[13] = Antiplatelet activity in rabbit platelet-rich plasma assessed as inhibition of ADP-induced platelet aggregation at 0.1 mM preincubated for 5 mins followed by addition of ADP measured within 5 mins by Borns turbidimetric method; assay type: functional; details: Oryctolagus cuniculus
How it was run: (§3)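 Rabbit carotid blood was citrated (3.8%, 9:1). PRP was obtained at 500 g for 10 min and PPP at 3000 g for 10 min. PRP was preincubated in duplicate for 5 min at 37 °C with 0.1 mM compound, plus carboxy-PTIO or BSS where indicated. ADP was then added and maximal light transmission recorded within 5 min, within 3 h of blood collection. Inhibition % was calculated versus control. Mean ± SD of three independent experiments.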

[14] = Antiplatelet activity in rabbit platelet-rich plasma assessed as inhibition of ADP-induced platelet aggregation preincubated for 5 mins followed by addition of ADP measured within 5 mins by Borns turbidimetric method; assay type: functional; details: Oryctolagus cuniculus
How it was run: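 Platelet-rich plasma from citrated rabbit carotid blood was preincubated in duplicate at 37 °C for 5 min with compound at 0.1, 0.2, 0.4, 0.8 or 1.6 mM. ADP-induced aggregation was then recorded turbidimetrically, as maximal light transmission within 5 min. Inhibition was calculated versus vehicle control, and IC50 values were derived. Mean ± SD, n = 6, ANOVA/Tukey.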

[15] = Antiplatelet activity in rabbit platelet-rich plasma assessed as inhibition of ADP-induced platelet aggregation at 0.1 mM preincubated for 5 mins followed by addition of ADP measured within 5 mins by Borns turbidimetric method in presence of nitric oxide scavenger carboxy-PTIO; assay type: functional; details: Oryctolagus cuniculus; how it was run: as §3
Liver [16] = experiment: Induction of hydrogen sulfide release in rat liver homogenate at 100 uM after 15 mins by microplate reader method (reference value: 1.03 to 1.21%); assay type: functional, tissue-based; how it was run: as §2
Rattus norvegicus [17] = experiment: Neuroprotective activity in Sprague-Dawley rat model of transient middle cerebral artery occlusion stroke model assessed as reduction in neurological deficit at 380 mg/kg […] measured 24 hrs after middle cerebral artery occlusion by Longa's method; assay type: functional, organism-based
Rattus norvegicus [18] = experiment: Neuroprotective activity in Sprague-Dawley rat model of transient middle cerebral artery occlusion stroke model assessed as reduction in infarct size at 380 mg/kg administered via oral gavage for 7 days […] measured 24 hrs after middle cerebral artery occlusion by TTC assay; assay type: functional, organism-based
How it was run: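 Male SD rats (280–320 g), n=12/group, dosed by gavage in 0.5% CMC-Na daily for seven days; 2 h after last dose, anesthetized (chloral hydrate 300 mg/kg ip) and subjected to 2 h intraluminal MCAO then reperfusion. At 24 h post-reperfusion, brains (n=6) cut coronally at 2 mm, stained 2% TTC 30 min 37 °C, formalin-fixed; infarct area expressed as percent of whole brain; mean SD, ANOVA/Tukey.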

Rattus norvegicus [19] = experiment: Neuroprotective activity in Sprague-Dawley rat model of transient middle cerebral artery occlusion stroke model assessed as reduction in brain water content at 380 mg/kg administered via oral gavage for 7 days after ischemia onset measured 24 hrs after middle cerebral artery occlusion; assay type: functional, organism-based; details: in the assay text read “before ischemia onset” for “after ischemia onset”
How it was run: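 Male SD rats were gavaged daily for 7 days, with 0.5% CMC-Na as vehicle, then underwent 2 h MCAO with reperfusion. At 24 h after reperfusion the ischemic hemisphere was weighed wet, dried at 100 °C for 24 h and reweighed. Water content was calculated as (wet − dry)/wet × 100%. Mean ± SD, n = 6, ANOVA/Tukey.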

Rattus norvegicus [20] = experiment: Antioxidant activity in Sprague-Dawley rat brain tissue model of transient middle cerebral artery occlusion stroke model assessed as malondialdehyde levels per mg of protein at 80 mg/kg administered via oral gavage for 7 days after ischemia onset measured 24 hrs after reperfusion (reference value: 1.46 nmol); assay type: functional; details: in the assay text read “before ischemia onset” for “after ischemia onset”
How it was run: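 Male SD rats (280–320 g; n = 12 per group) were gavaged daily for 7 days, with 0.5% CMC-Na as vehicle. Two hours after the last dose they were anesthetized with chloral hydrate (300 mg/kg ip) and underwent 2 h MCAO followed by reperfusion. Brains were taken 24 h after reperfusion, rinsed in cold saline and stored at −70 °C. Protein was quantified, then GSH, SOD, GSH-Px and MDA were measured by kits. Mean ± SD, n = 6, ANOVA/Tukey.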

CCCCC(OC(=O)CN1CCN(CCCCCOc2ccc(-c3cc(=S)ss3)cc2)CC1)c1ccccc1C(=O)Oc1ccc(/C=C/C(=O)OCCO[N+](=O)[O-])cc1OC (racemic)
Activity (Rattus norvegicus [1]): 23.07%
Activity (Rattus norvegicus [2]): 32.02%
Activity (Rattus norvegicus [3]): 29.57%
Activity [4]: 5.48 µM
Activity [5]: 6.89 µM
Activity [6]: 9.14 µM
Activity [7]: 9.63 µM
Activity [8]: 10.09 µM
Activity [9]: 10.35 µM
Activity [10]: 10.57 µM
Activity (Liver [11]): 4.25%
Activity (Liver [12]): 4.4%
inhibition at 100 µM [13]: 41%
IC50 [14]: 140 µM
inhibition at 100 µM [15]: 29.1%
Activity (Liver [16]): 2.83%
Activity (Rattus norvegicus [17]): Active
Activity (Rattus norvegicus [18]): Active
Activity (Rattus norvegicus [19]): Active
Activity (Rattus norvegicus [20]): 1.07 nmol
